Screening data deposited in PubChem by several laboratories.
ABCB1 block: ABCB1 efflux pump inhibitors, primary screen, cell-based, multiplex, flow cytometry, ABCG2 counter-screen; ATP-dependent translocase ABCB1 (Homo sapiens), P08183; inhibition, % at 6.6 µM; CCRF-Adr cells, JC-1 efflux; 190,000 tested, 0.067% active; in the data active means inhibition above about 40%;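 further: 0% = vehicle and 100% = reference inhibitor; higher value means more JC-1 retained so stronger ABCB1 efflux block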
Arbovirus inh: antivirals against arbovirus infection, primary screen, cell-based, full library, 10K replicate subset; 200,000 tested, 0.37% active; inhibition, % at 10 µM; arbovirus infection cell-based antiviral screen; AID 1251, 2008; in the data active means inhibition above about 30%
RAM inhibit: inhibitors of the yeast RAM network, primary screen, dse1pr::URA3 reporter, 5-FOA selection; S. cerevisiae dse1pr::URA3 reporter, 5-FOA growth OD615, 2 d; analog-sensitive cbk1-as2 kinase mutant strain; inhibition, % at 50 µM; 190,000 tested, 1.8% active;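 active means inhibition above a set limit, 3 SD over mean compound inhibition, cut at about 8.4% in these data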;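 further: 0% = DMSO-only wells with no growth and 100% = 10 µM 1-NA-PP1 full growth; inhibition rescues growth on 5-FOA so higher OD means more RAM inhibition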
ABCG2 block: ABCG2 efflux pump inhibitors, primary screen, multiplex with ABCB1, IgMXP3 cells, flow cytometry; JC-1 efflux; inhibition, % at 6.6 µM; 190,000 tested, 0.1% active;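 active means inhibition above 80%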;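 further: 0% = DMSO and 100% = nicardipine control wells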
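Read-out basis: Efflux inhibition in percent versus controls | Test system: ABCG2 IgMXP3 and barcoded ABCB1 CCRF-Adr cell mix | Quantity: 3 million cells/mL in well | Schedule: 10 min at 25 °C | Control set: Nicardipine as high control, DMSO as low control | Reagent: JC-1 as fluorescent efflux pump substrate | Signal: Flow cytometry of retained JC-1 fluorescence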
RAM efflux-def: 5-FOA growth of efflux-deficient control yeast, dose response, counter-screen for RAM network inhibitor project, S. cerevisiae, OD615; AID 1305, 2008; shares compounds with RAM inhibit; S. cerevisiae efflux-deficient reporter strain, 5-FOA growth OD615, 2 days; max inhibition, %; 1,200 tested, under 10 active; call rule not given here;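 further: plate controls were vehicle for no effect and reference inhibitor for full effect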
An asterisk follows results filed as active; . = no result given. Rows were chosen to be rich in hits. Some 2.3% of all compounds tested hit in one or more screens of this group.

SMILES	ABCB1 block	Arbovirus inh	RAM inhibit	ABCG2 block	RAM efflux-def
CN(C)c1ccnc2sc3c(SCc4ccc(Cl)cc4)ncnc3c12	0	-5	19*	-5	6
CCN1CCn2c3c(c4cc(C)ccc42)CCCC31 (stereo not drawn)	1	-17	1	2	.
CC(CC(=O)O)CC(=O)Nc1cccc([N+](=O)[O-])c1 (stereo not drawn)	0	1	0	2	.
COc1cccc(CC(=O)NCC2COc3ccccc3O2)c1OC (stereo not drawn)	0	1	0	0	.
O=C(CSc1nnc(Cc2cccs2)n1Cc1ccco1)Nc1cc(Cl)cc(Cl)c1	1	-22	12*	2	1
Cc1cccc(/C=C2\Oc3cc(OS(C)(=O)=O)ccc3C2=O)c1	0	-14	12*	1	4
CCOC(=O)c1c(NC(=O)c2ccccc2Cl)sc2c1CCc1ccccc1-2	0	3	7	26	.
COc1ccc(S(=O)(=O)Nc2cccc(S(=O)(=O)N3CCCCCC3)c2)cc1	0	14	14*	-1	5
CC(C)OC(=O)CC(=O)CSc1nc(-c2ccc(F)cc2)cc(-c2ccccc2)c1C#N	0	-16	14*	-3	5
O=C(NCc1ccccc1)c1ccc(S(=O)(=O)N2CCCc3ccccc32)cc1	2	-3	12*	2	3
CC(C)c1ccc(CNc2cc(N3CCCC3)ccc2[N+](=O)[O-])cc1	0	-1	19*	3	5
CCCCn1c(-c2cccs2)nc2nc3ccccc3nc21	2	0	12*	6	4
Cc1nn(CCc2nn[nH]n2)c2nc(-c3ccc(C4CCCCC4)cc3)cc(C(F)(F)F)c12	0	-35	15*	0	8
Clc1ccc(CSc2nnc(CN3CCOCC3)n2-c2ccccc2)cc1Cl	0	-1	1	1	.
COc1ccc(/C=C2\SC(=S)N(C(Cc3ccccc3)C(=O)O)C2=O)cc1 (stereo not drawn)	0	-4	34*	0	4
O=C(Nc1ccccc1)C1=C[C@@H](C2CCCCC2)C[C@@H](OCCCCO)O1	2	1	5	14	.
C=CCn1c(SCC(=O)Nc2ccccc2C)nnc1-c1ccncc1	0	-3	14*	2	2
O=c1oc(-c2cccs2)nc2sc3c(c12)CCCCC3	.	25	.	.	.
C=C(CC1([C@@H](NP(=O)(c2ccccc2)c2ccccc2)[C@H]2C[C@@H]2CCCC)CC1)c1ccccc1	1	-6	21*	-2	7
Nc1c(N2CCCC2)c2ccccc2oc1=O	0	-3	1	0	.
N#CCCN(C(=O)Nc1ccc(Cl)cc1)c1ccccc1	0	4	5	0	.
Cc1cccc(OCCC(=O)Nc2ccc(C)c(S(=O)(=O)N3CCCCC3)c2)c1	2	-8	16*	23	2
CCOc1ccccc1NC(=O)C(OC(=O)c1cc(C)oc1C)c1ccccc1 (stereo not drawn)	0	-5	14*	-2	5
COC(=O)c1cc(=O)n(Cc2ccc3c(c2)OCO3)c(=Nc2ccc(F)c(Cl)c2)s1	0	-29	3	0	.
O=C(c1oc2ccccc2c1CSCc1ccccc1)N1CCN(c2ncccn2)CC1	1	-17	12*	11	1
SMILES	ABCB1 block	Arbovirus inh	RAM inhibit	ABCG2 block	RAM efflux-def
Cc1nn(-c2ccccc2)c(N2CCCC2)c1/C=N/NC(=O)c1cc(-c2cccs2)nc2ccccc12	1	-5	5	1	.
COc1cccc(-c2nn(C)c3sc(C(=O)NCc4ccc(C)o4)cc23)c1	1	-5	11*	7	.
O=C(O)CCCn1nc(C(F)(F)F)c2c1CCCCC2	1	1	0	3	.
COc1ccc2c(c1OC)C(=O)N(c1ccccc1)C2=O	0	-4	2	2	.
CN1CCN(C(=S)NC(=O)c2ccc(C(C)(C)C)cc2)CC1	.	1	0	5	.
Cc1ccn2c(/C=N/OCc3cccc(F)c3)c(-c3ccc(Cl)cc3)nc2c1	0	6	4	3	.
